Compound activity: PubChem, several laboratories
ABHD5-PLIN5 inh – blocks binding of human ABHD5 to perilipin-5 | 360,000 tested, 0.78% active | Split G. princeps luciferase complementation, luminescence, 4 h | inhibition, % at 4 µM | Q00G26+Q8WTS1;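 active = inhibition above the mean inhibition across every tested compound plus 3 SD, cut at about 22% in these data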;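 also: 0% = DMSO only wells and the 100% control is not disclosed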
Target sequence (Q00G26 whole entry, looked up): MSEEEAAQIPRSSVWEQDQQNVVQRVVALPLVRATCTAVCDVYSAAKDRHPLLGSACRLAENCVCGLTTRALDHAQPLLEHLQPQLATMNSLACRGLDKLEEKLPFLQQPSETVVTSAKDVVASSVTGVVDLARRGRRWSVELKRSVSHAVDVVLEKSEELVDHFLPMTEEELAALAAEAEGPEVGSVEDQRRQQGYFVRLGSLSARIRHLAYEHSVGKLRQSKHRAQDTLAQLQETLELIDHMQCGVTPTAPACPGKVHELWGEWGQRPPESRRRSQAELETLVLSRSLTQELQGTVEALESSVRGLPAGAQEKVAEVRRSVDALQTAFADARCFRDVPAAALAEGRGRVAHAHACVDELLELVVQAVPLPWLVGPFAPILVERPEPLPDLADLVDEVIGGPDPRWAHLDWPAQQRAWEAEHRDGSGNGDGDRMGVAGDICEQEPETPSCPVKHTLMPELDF
Target sequence (Q8WTS1 whole entry, looked up): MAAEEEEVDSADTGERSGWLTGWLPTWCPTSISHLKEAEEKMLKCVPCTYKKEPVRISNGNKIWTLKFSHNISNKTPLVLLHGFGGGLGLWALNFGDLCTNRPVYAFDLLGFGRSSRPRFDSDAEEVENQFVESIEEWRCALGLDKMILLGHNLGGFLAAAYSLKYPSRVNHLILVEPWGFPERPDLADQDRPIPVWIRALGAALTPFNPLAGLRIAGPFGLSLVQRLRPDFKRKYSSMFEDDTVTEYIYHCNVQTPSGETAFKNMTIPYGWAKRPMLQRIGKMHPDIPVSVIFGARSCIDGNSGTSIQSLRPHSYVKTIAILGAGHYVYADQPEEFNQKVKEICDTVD
HCV core dimer – HCV core protein dimerization inhibition | TR-FRET GST/Flag-core106 dimerization, 1536-well | inhibition, % at 5 µM | 300,000 tested, 0.33% active | AID 1899;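 active = inhibition above the mean of all tested compounds plus 3 SD, set per screening campaign, cut at about 45% in these data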
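Assay system: tagged HCV core106 pair (GST and Flag); medium: KF-containing HEPES buffer, pH 7.45, DTT, CHAPS, BSA; also added: Eu donor and XL665 acceptor anti-tag antibodies; dosing: 5 µM single dose; timing: compound-protein-antibody incubation 4 h at 22.5 °C; signal: TR-FRET 671 and 617 nm emission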
NadD inh – NadD (S. aureus) enzyme inhibition; inhibition, % at 20 µM; purified NadD enzyme, colorimetric absorbance read-out; 360,000 tested, 0.78% active; in the data active = inhibition above about 26%
rCAG binder-1 – binds r(CAG) RNA repeats; inhibition, % at 3 µM; 370,000 tested, 1.3% active; r(CAG) RNA repeat, TO-PRO-1 dye displacement fluorescence;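 active = inhibition above the plate cutoff, the mean of all test compounds on that plate plus 3 SD, cut at about 35% in these data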;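 also: 0% = DMSO alone and 100% = 100 µM mitoxantrone as full dye displacement; higher means more dye released from RNA so lower well fluorescence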
rCAG bind conf – r(CAG) RNA repeat binding, confirmation; shares compounds with rCAG binder-1; AID 652065; inhibition, % at 3 µM; TO-PRO-1 dye displacement fluorescence; 4,300 tested, 70% active;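 active = inhibition above a per-plate cutoff, the mean inhibition of sample wells plus 3 SD, cut at about 35% in these data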;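 also: loss of TO-PRO-1 fluorescence as compound displaces dye from 1x1 AA loop RNA; 0% = DMSO only wells and 100% = 100 µM mitoxantrone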
dCAG dye counter – disrupts DNA CAG TO-PRO-1 complex, flagging rCAG hits | shares compounds with rCAG binder-1 | d(CAG) DNA oligo TO-PRO-1 dye displacement, fluorescence | 4,300 tested, 94% active | inhibition, % at 3 µM;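 active = inhibition above its plate's cutoff, the mean test-well inhibition plus 3 SD, cut at about 4.8% in these data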;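 also: 0% = DNA dye mix with DMSO and 100% = 100 µM mitoxantrone; hits displace the dye from DNA and so lower well fluorescence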
dCAG dye DR – disrupts DNA CAG TO-PRO-1 complex in dose response; shares compounds with rCAG binder-1; DNA CAG/GTC duplex TO-PRO-1 dye displacement fluorescence; IC50, µM; 250 tested, 20% active; AID 686960; in the data active = IC50 below about 10 µM
dCAG DNA bind – DNA CAG dye complex inhibition, late stage dose response; shares compounds with rCAG binder-1; d(CAG) DNA duplex TO-PRO-1 dye displacement, fluorescence; IC50, µM; 30 tested, 80% active
rCAG binder-2 – r(CAG) repeat RNA binding, TO-PRO-1 displacement; shares compounds with rCAG binder-1; r(CAG) RNA TO-PRO-1 dye displacement, fluorescence; IC50, µM; 30 tested, 100% active; AID 720651
* = called active by the depositor; i = inactive; · = no result shown. An excerpt weighted towards active compounds, which were near 2.6% of everything screened. Unless noted, no rule for the calls is given here.

SMILES | ABHD5-PLIN5 inh | HCV core dimer | NadD inh | rCAG binder-1 | rCAG bind conf | dCAG dye counter | others
CCN(Cc1ccccc1)S(=O)(=O)c1ccc(C(=O)Nc2nnc(C3CC3)o2)cc1 | -5.6 | 7.5 | 14.3 | 45.3* | 36.1* | 11.7*
C/C(=N\NC(=O)c1c[nH]c2ccccc12)c1ccc(C)o1 | -0.3 | -6.7 | 3.9 | 9.1 | · | ·
O=C(COc1cccc2ccccc12)Nc1cc(Cl)ccc1C(=O)O | -6.6 | -0.3 | 2.2 | 74.9* | 70.4* | 30.1* | dCAG dye DR=i
COc1ccc(S(=O)(=O)NC(=O)C2(C)CCN2C(=O)Cc2ccc(-c3ccccc3)cc2)cc1 (configuration not stated) | -12.8 | · | 4.1 | 45.5* | 43.7* | 15.7*
C=CCn1c(COc2ccc(C)cc2)nnc1SCC(=O)c1ccc(-c2ccccc2)cc1 | · | · | · | 9.3 | · | ·
O=S(=O)(NCC(Nc1ccccc1)c1ccccc1)c1ccc(Cl)cc1 (configuration not stated) | -10.0 | 6.7 | 1.8 | 3.8 | · | ·
COc1cccc(CNc2nc3cc(-c4ccccc4C)sc3c(=O)n2C)c1OC | -1.4 | · | 4.8 | 8.7 | · | ·
COc1ccc(OCc2nc3ccc(S(=O)(=O)Nc4ccccc4Cl)cc3[nH]2)cc1 | 2.1 | 20.9 | 0.2 | 14.1 | · | ·
Cc1ccc(/C=N/NC(=O)c2cc3c(ccc4ccccc43)o2)o1 | 3.5 | · | 0.0 | 14.4 | · | ·
Fc1cccc(Cl)c1C1SCc2nc3ccccc3n21 (configuration not stated) | 9.2 | · | 0.4 | 2.9 | · | ·
CCCCN(Cc1ccccc1)S(=O)(=O)c1ccc2[nH]c(=O)oc2c1 | -9.2 | 10.9 | -1.1 | 39.5* | 29.0 | 8.0*
Nc1cccc2c(O)cc(S(=O)(=O)O)cc12 | -10.0 | · | 11.2 | · | · | ·
O=C(CSc1ccc([N+](=O)[O-])cc1)Nc1cccc(S(=O)(=O)Nc2ccccc2F)c1 | -8.6 | 14.8 | 16.0 | 49.9* | 37.1* | 12.6*
CC(C)CSC1=NSC2=NC(=O)/C(=C\c3cccs3)C(=N)N12 | -1.7 | -2.2 | 1.6 | 71.7* | 56.8* | 21.0* | dCAG dye DR=i;dCAG DNA bind=4.26*;rCAG binder-2=1.66*
CCOc1cccc(=O)c2c(C)n(-c3ccc(C(=O)O)cc3)c(C)c12 | 12.6 | -3.8 | 12.4 | 27.9 | · | ·
CCCCNC(=O)C[C@H]1C[C@@]2(C(=O)OC)C(=C[C@H](C(C)(C)C)O[C@@H]2C)N(Cc2ccc(Cl)cc2Cl)C1=O | · | · | · | 4.2 | · | ·
CC1(C(=O)NS(=O)(=O)Cc2cccc(Cl)c2)CCN1C(=O)C/C=C/c1ccccc1 (configuration not stated) | -2.5 | · | -0.1 | 39.0* | 35.5* | 8.3*
NS(=O)(=O)c1ccc(N=C2C(=O)Nc3ccccc32)cc1 | -5.0 | 1.5 | -5.8 | 1.6 | · | ·
CCOC(=O)[C@@]12CN(C(=O)OC(C)(C)C)CC=C1N(Cc1ccc(OC)cc1)C(=O)[C@H]2CC(=O)NCCCN1CCCC1=O | · | · | · | 2.6 | · | ·
Cc1ccc(NC(=S)NNC(=O)CSc2nc3ccccc3c(=O)n2-c2ccc(Cl)cc2)cc1 | · | · | · | 57.4* | 47.1* | 21.5*
O=C1NC[C@H](Cc2ccc(O)cc2)N(CCc2cccc(F)c2)C1=O | -4.0 | · | -2.1 | 2.4 | · | ·
COC(=O)c1cc2c(c3c4cc(C)ccc4n(S(=O)(=O)c4cccc(C)c4)c13)C(=O)N(C)C2 | · | · | · | 11.5 | · | ·
Cc1cc(NC(=O)Cc2cccs2)no1 | 0.3 | 28.4 | 24.0 | 39.9* | 35.0* | 23.0*
N#Cc1cc(C(=O)c2ccccc2O)cn(-c2nccs2)c1=O | 4.8 | 16.0 | -0.9 | -38.3 | · | ·
COc1ccc(C=C(C(=O)c2ccccc2)c2ccccc2)cc1 | -2.6 | · | 14.3 | 2.0 | · | ·
SMILES | ABHD5-PLIN5 inh | HCV core dimer | NadD inh | rCAG binder-1 | rCAG bind conf | dCAG dye counter | others
CCN1C(=O)N2C[C@H]3CON(C)[C@H]3C[C@H]2c2ccccc21 | 1.1 | · | -5.4 | 4.5 | · | ·
O=C(O)COc1ccc(/C=C/c2ccc3cccc([N+](=O)[O-])c3n2)cc1 | 0.7 | 1.1 | 3.7 | 37.2* | 27.1 | 8.4*
Cc1ccc(S(=O)(=O)N(CC(=O)Nc2ccccc2C(=O)O)c2cccc(Cl)c2C)cc1 | -4.6 | 20.6 | 6.1 | 78.3* | 82.5* | 51.8*
CCOC(=O)C(=Cc1ccc(F)cc1)C(=O)OCC | · | -2.0 | · | · | · | ·
Cc1ccc(-c2nn(-c3ccccc3)cc2C=C2SC(=S)N(CCS(=O)(=O)O)C2=O)cc1 | 9.3 | · | 30.0* | 86.7* | 94.3* | 77.5*
O=C(O)COc1ccccc1/C=N/NC(=O)CSc1nc2ccccc2n1Cc1ccccc1 | -4.3 | 14.5 | 7.1 | 45.1* | 54.6* | 16.5*
Cc1ccc(NS(=O)(=O)c2ccc3[nH]c(=O)c(=O)[nH]c3c2)cc1Cl | -1.0 | 2.7 | 10.3 | 13.2 | · | ·
COc1ccc(NC(=O)C2Cc3c(-c4cccc(F)c4)ccnc3O2)cn1 (configuration not stated) | -7.5 | · | -1.0 | 1.4 | · | ·
O=C(O)C(Cc1ccccc1)N1C(=O)/C(=C/c2cccs2)SC1=S (configuration not stated) | -22.2 | · | 11.2 | 66.9* | 49.2* | 17.6*
COc1ccccc1CC(=O)NCCN1C(=O)C2C3C=CC(C3)C2C1=O (configuration not stated) | · | · | · | 3.6 | · | ·
Cc1c(CCC(=O)O)c(=O)oc2cc3occ(-c4ccc(F)cc4)c3cc12 | -0.4 | 17.0 | 0.8 | 47.5* | 44.2* | 12.3*
CNCCNC[C@H](Cc1cccc2ccccc12)NCCc1ccccc1 | 9.4 | · | -8.1 | -1.3 | · | ·
CCN(c1ccc(OC)cc1)S(=O)(=O)c1nnc(NC(=O)COc2ccc(F)cc2)s1 | -2.0 | -0.1 | 13.7 | 56.0* | 57.0* | 21.4* | dCAG dye DR=>29.9;dCAG DNA bind=5.52*;rCAG binder-2=1.82*
